One compound from ChEMBL document CHEMBL4028911, “Discovery of a Small-Molecule Bromodomain-Containing Protein 4 (BRD4) Inhibitor That Induces AMP-Activated Protein Kinase-Modulated Autophagy-Associated Cell Death in Breast Cancer” (J Med Chem, 2017) can be followed below.

In general, pIC50 refers to the IC50 on a negative log10 scale, so that one unit is a factor of ten.

The structures appear in SMILES notation. pIC50: −log10 of the molar value. The source made the active and inactive calls. No cut-off for these calls is given here.

The subject of series [1] is MCF7. Put plainly: Induction of autophagy in human MCF7 cells assessed as reduction in cell viability at 1.5 uM administered at 1 hr post […] addition by MTT assay. In kind it is functional, cell-based. Summed up: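 MCF-7 cells pretreated with 3-MA (1 mM) for 1 h, then given 1.5 µM. Viability read by MTT: 4 h incubation with MTT, formazan dissolved in DMSO, absorbance at 570 nm.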
(Tetrazolium dyes change colour on reduction, which living cells bring about.)

Series [2] deals with MDA-MB-231. Put plainly: Antiproliferative activity against human MDA-MB-231 cells after 24 hrs by MTT assay. In kind it is functional, cell-based. The following applies: MDA-MB-231, 24 h.
In series [3] the target is T1, Bromodomain-containing protein 4 (Homo sapiens, UniProt O60885). Put plainly: Inhibition of BRD4 in human MCF7 cells assessed as increase in ULK1 phosphorylation at ser317 at 1.5 uM up to 36 hrs by Western blot analysis. Type of series: cell-based. Summed up:
(§1)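 MCF-7 (1.5 μM) or MDA-MB-231 (3 μM) cells treated for indicated times. Adherent and floating cells lysed in RIPA with 1 mM PMSF. Equal protein run on 10-15% SDS-PAGE, blotted to PVDF, blocked in milk or BSA, HRP/ECL detection. β-actin loading control.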
A general note: A western blot detects proteins with antibodies after separation by electrophoresis.

The test system of series [4] is MCF7. Put plainly: Effect on AKT expression in human MCF7 cells at 1.5 uM measured up to 36 hrs by Western blot analysis. Type of series: ADME, cell-based. The following applies: mcf7, 36 h. Summed up:
(§2)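 MCF-7 (1.5 µM) or MDA-MB-231 (3 µM) cells treated for indicated times. Adherent and floating cells lysed in RIPA with 1 mM PMSF, 4°C for 1 h. Equal protein run on 10-15% SDS-PAGE, transferred to PVDF, blocked with milk or BSA, probed with primary then HRP secondary antibodies, ECL detection; β-actin as loading control.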

The target of series [5] is T1, Bromodomain-containing protein 4. In words: Inhibition of BRD4 in human MCF7 cells assessed as downregulation of c-Myc expression at 1.5 uM measured up to 36 hrs by Western blot analysis. Type of series: cell-based. In a few lines: as §1
For series [6] the target is unchanged. Put plainly: Inhibition of BRD4 in human MDA-MB-231 cells assessed as downregulation of c-Myc expression at 3 uM measured up to 36 hrs by Western blot analysis. In kind it is cell-based. Summed up:
as §1

Series [7] deals with MDA-MB-231. In words: Induction of autophagy in human MDA-MB-231 cells assessed as increase in LC3B puncta at 3 uM after 24 hrs by DAPI-staining based immunocytochemistry. In kind it is functional, cell-based. In a few lines: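 MDA-MB-231 cells treated with 3 μM for 24 h. Blocked in PBS with 1.5% goat serum, anti-LC3B (1:200 in PBS/1% BSA) overnight at 4 °C, then FITC secondary 1 h at room temperature. DAPI counterstain; LC3B puncta scored by fluorescence microscopy.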

Series [8] concerns MCF7. Put plainly: Induction of autophagy in human MCF7 cells assessed as upregulation of beclin1 expression at 1.5 uM measured up to 36 hrs by Western blot analysis. Type of series: functional, cell-based. In a few lines:
as §2

For series [9], the system named is MCF7. In words: Induction of autophagy in human MCF7 cells assessed as LC3 lipidation at 1.5 uM in presence of ATG5 siRNA by Western blot analysis. In kind it is functional, cell-based.
Series [10] has as its target T1, Bromodomain-containing protein 4. In words: Inhibition of BRD4 in human MDA-MB-231 cells assessed as induction of AMPKalpha phosphorylation at thr172 at 3 uM in presence of ATG5 siRNA by Western blot analysis. Type of series: cell-based. Summed up:
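Cells given 50 nM ATG5 or negative-control siRNA (Lipofectamine RNAiMAX) and used 48 h later, then exposed to 1.5 μM (MCF-7) or 3 μM (MDA-MB-231). p-AMPKα analysed by western blot with β-actin loading control.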

The target in series [11] is Bromodomain-containing protein 3 (Homo sapiens, UniProt Q15059). Put plainly: Inhibition of recombinant human N-terminal GST-tagged BRD3 bromodomain-1 (29 to 145 residues) expressed in Escherichia coli expression system after 120 mins by TR-FRET assay. Summed up: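 TR-FRET bromodomain binding. Recombinant BRD domain, BET ligand and test agent in 20 μl assay buffer with 1% DMSO final. Incubated 120 min at room temperature. Blank lacks BET ligand.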
Sequence of Bromodomain-containing protein 3 (Q15059 whole entry, the tested form may be a part): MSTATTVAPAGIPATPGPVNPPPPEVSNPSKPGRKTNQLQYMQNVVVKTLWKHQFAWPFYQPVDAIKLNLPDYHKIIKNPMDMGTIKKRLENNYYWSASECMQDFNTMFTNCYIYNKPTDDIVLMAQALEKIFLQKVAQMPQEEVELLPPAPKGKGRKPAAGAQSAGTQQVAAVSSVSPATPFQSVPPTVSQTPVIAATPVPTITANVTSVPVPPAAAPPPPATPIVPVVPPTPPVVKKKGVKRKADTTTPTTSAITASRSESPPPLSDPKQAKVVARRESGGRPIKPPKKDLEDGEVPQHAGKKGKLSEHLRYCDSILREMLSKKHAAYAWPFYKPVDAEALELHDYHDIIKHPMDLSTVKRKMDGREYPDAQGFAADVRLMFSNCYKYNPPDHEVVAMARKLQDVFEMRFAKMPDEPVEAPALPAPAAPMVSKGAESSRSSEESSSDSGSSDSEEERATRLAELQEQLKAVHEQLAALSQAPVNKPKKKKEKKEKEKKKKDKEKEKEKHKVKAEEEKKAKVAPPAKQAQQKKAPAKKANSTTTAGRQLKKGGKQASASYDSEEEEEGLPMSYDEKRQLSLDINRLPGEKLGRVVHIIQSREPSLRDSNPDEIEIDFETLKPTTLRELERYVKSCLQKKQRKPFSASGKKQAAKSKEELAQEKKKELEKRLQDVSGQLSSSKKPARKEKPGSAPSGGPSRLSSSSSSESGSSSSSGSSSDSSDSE
In general terms: Time-resolved FRET reads energy transfer from a long-lived donor to a nearby acceptor.

In series [12] the test system is MCF7. Put plainly: Antitumor activity against human MCF7 cells xenografted in ig dosed nude BALB/c mouse assessed as tumor growth inhibition administered once a day for 24 days measured every 3 days relative to control. In kind it is functional, organism-based. In a few lines: (§3)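 Female BALB/c nude mice, 6-8 weeks, 20-22 g, injected subcutaneously with 5×10^6 MCF-7 or MDA-MB-231 cells. At 100 mm³ tumor volume (V = L×W²/2), split into four groups: 25, 50 or 100 mg/kg intragastric once daily for 24 or 27 days, or vehicle. Tumor volume and body weight measured every 3 days; tumors excised and weighed at end. MCF-7 n=7, MDA-MB-231 n=6 per group.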

The subject of series [13] is MDA-MB-231. In words: Antitumor activity against human MDA-MB-231 cells xenografted in ig dosed nude BALB/c mouse assessed as tumor growth inhibition administered once a day for 27 days measured every 3 days relative to control. Type of series: functional, organism-based. In a few lines: as §3
Series [14] deals with Mus musculus. Put plainly: In vivo Antiproliferative activity in BALB/c mouse xenografted with human MCF7 cells assessed as increase in LC3 expression at 100 mg/kg, ig administered once a day for 24 days by hematoxylin-staining based immunohistochemistry analysis. In kind it is functional, organism-based. Summed up:
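Xenograft tumors from vehicle and 100 mg/kg groups were formalin-fixed and sectioned. Antigen retrieval by microwaving in EDTA buffer (pH 8.0) or citrate buffer (pH 6.0). […] Percentage of positive staining quantified.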

For series [15], the system named is Mus musculus. In words: Induction of cleavage of caspase-3 in BALB/c mouse xenografted with human MCF7 cells at 100 mg/kg, ig administered once a day for 24 days by Western blot analysis. In kind it is functional, organism-based. In a few lines: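 Female BALB/c nude mice (6-8 weeks) given 5×10^6 MCF-7 or MDA-MB-231 cells subcutaneously. At 100 mm3 tumours, dosed intragastrically once daily (25, 50, 100 mg/kg, or vehicle) for 24 or 27 days. Excised tumours lysed and probed by western blot for caspase-3 cleavage.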

The test system of series [16] is Mus musculus. Put plainly: In vivo inhibition of c-Myc expression in BALB/c mouse xenografted with human MDA-MB-231 cells at 100 mg/kg, ig administered once a day for 27 days by Western blot analysis. Type of series: functional, organism-based. Summed up:
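Tumor tissues excised from MCF-7 or MDA-MB-231 xenograft mice were lysed and analysed by western blot for BRD4, c-Myc, LC3 and cleaved caspase-3.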

Series [17] deals with MCF7. In words: Antitumor activity against CM-Dil-labeled human MCF7 cells implanted in transgenic zebrafish embryos assessed as tumor growth inhibition at 12.5 to 50 uM dosed via sterile dechlorinated tap water and measured on fifth day after implantation by fluorescence assay. In kind it is functional, organism-based.
In series [18] the target is T1, Bromodomain-containing protein 4. Put plainly: Inhibition of BRD4 interaction with AMPK in human MCF7 cells at 1.5 uM by co-immunoprecipitation assay. In kind it is cell-based. Summed up:
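Cells lysed in RIPA buffer (40 mM Tris-HCl pH 7.5, 150 mM NaCl, 0.5% NP-40, 5% glycerol, 10 mM NaF, protease inhibitors). Lysates incubated overnight at 4 °C with BRD4 or p53 antibody plus protein A/G beads, washed 3 times, resolved on 10% SDS-PAGE and blotted for AMPKα or p53.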

For series [19] the target is unchanged. Put plainly: Inhibition of BRD4 in human MCF7 cells assessed as reduction in ULK1 protein expression at 1.5 uM up to 36 hrs by Western blot analysis. In kind it is cell-based. Summed up:
as §1

Series [20] has the same target. Put plainly: Inhibition of BRD4 in human MCF7 cells assessed as reduction in FIP200 protein expression at 1.5 uM up to 36 hrs by Western blot analysis. Type of series: cell-based. In a few lines:
as §1

For `Cc1cc(-c2nc3sc4c(c3c(=O)[nH]2)CCN(C)C4)cc(C)c1O`, the outcome in series [1] and in series [9] was inactive. The pIC50 in series [2] is 5.49; in [11], less than 4.00. Besides, the inhibition result in series [3], in series [5], in series [6], in series [10], in series [18] and in series [19] was “Active” each time. Further, the inhibition result in [20] was “Active”. Moreover, the Activity entry in series [4] is “Non-Toxic”. Moreover, the result in series [7], in series [8], in [14], in series [15] and in series [16] was Active. The TGI entry in [12] and in series [13] was “Dose-dependent effect” in each case. Also, the TGI entry in series [17] was “Active”.
